In general, GI50 refers to the concentration at which growth is held to half of that of the control. A lower GI50 goes with greater sensitivity of the cells. As a reminder, the IC50 is the concentration needed to halve the response being measured. Read a high IC50 as weaker potency in that assay.

Results on one compound are retold here after ChEMBL document CHEMBL3112420, “Discovery of 8-cyclopentyl-2-[4-(4-methyl-piperazin-1-yl)-phenylamino]-7-oxo-7,8-dihydro-pyrido[2,3-d]pyrimidine-6-carbonitrile (7x) as a potent inhibitor of cyclin-dependent kinase 4 (CDK4) and AMPK-related kinase 5 (ARK5)” (J Med Chem, 2014).

Data set [1] has as its system 2008. Kind of data set: Cytotoxicity against human 2008 cells after 96 hrs by Cell-Titer Blue assay. It is filed as functional. As to conditions: Homo sapiens, 2008, 96 h.
The subject of data set [2] is A549. Description: Cytotoxicity against human A549 cells after 96 hrs by Cell-Titer Blue assay. As to conditions: A549, 96 h. It is filed as functional.
For data set [3], the system named is SW480. Description: Cytotoxicity against human SW480 cells after 96 hrs by Cell-Titer Blue assay. Format: functional. As to conditions: SW480, 96 h.
Data set [4] concerns the target CDK6/cyclin D1 (Homo sapiens, UniProt Q00534). Kind of data set: Inhibition of CDK6/cyclinD1 (unknown origin). Format: protein-complex assay.
Data set [5] concerns the target Platelet-derived growth factor receptor beta (Homo sapiens, UniProt P09619). Description: Inhibition of PDGFRbeta (unknown origin).
Data set [6] deals with DU-145. Description: Cytotoxicity against human DU145 cells after 96 hrs by Cell-Titer Blue assay. Format: functional, cell-based. As to conditions: DU-145, 96 h.
Data set [7] has as its system MDA-MB-231. Kind of data set: Cell cycle arrest in human MDA-MB-231 cells assessed as accumulation at sub-G1 phase at 0.5 to 1 uM after 48 hrs by propidium iodide staining-based flow cytometric analysis. Format: functional. (In general: Flow cytometry measures light scatter and fluorescence of single cells or particles in a stream.)
In data set [8] the test system is Mus musculus. Description: Toxicity in CD-1 mouse xenografted with human MDA-MB-231 cells assessed as weight loss at 100 to 200 mg/kg, ip measured for 7 days. Further details: dose 100-200 mg/kg, route intraperitoneal. It is filed as organism-based. As to conditions: in vivo, 168 h.
Data set [9] in a line: Cytotoxicity against human SNU475 cells after 96 hrs by Cell-Titer Blue assay. It is filed as functional. As to conditions: SNU-475, 96 h.
For data set [10], the system named is MDA-MB-231. Kind of data set: Induction of apoptosis in human MDA-MB-231 cells assessed as PARP cleavage at 1 to 10 uM after 24 hrs by Western blotting analysis. It is filed as functional, cell-based. (In general: In western blotting, separated proteins are transferred to a membrane and probed.)
The subject of data set [11] is MDA-MB-157. Description: Cytotoxicity against human MDA-MB-157 cells after 96 hrs by Cell-Titer Blue assay. It is filed as functional. As to conditions: MDA-MB-157, 96 h.
For data set [12], the system named is MDA-MB-231. Kind of data set: Antitumor activity against ip dosed human MDA-MB-231 cells xenografted in NCR nude mouse assessed as inhibition of tumor growth administered as […] on alternative days measured every 2 days up to 21 days. Format: functional, organism-based. In short, it runs like this: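 MDA-MB-231 cells orthotopically implanted into mammary fat pads of 6–8 week old female nude mice (n=11 per group). Dosing began when average tumour volume reached 100 mm3. Lactate salt in PBS or vehicle was given intraperitoneally every other day (Q2D). Tumour volumes and body weights were recorded every 2 days over 21 days; mean ± SEM.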

Data set [13] can be described thus: Cytotoxicity against human BT20 cells after 96 hrs by Cell-Titer Blue assay. To be noted: BT-20, 96 h. It is filed as functional.
For data set [14], the target named is Fibroblast growth factor receptor 1 (Homo sapiens, UniProt P11362). Kind of data set: Inhibition of FGFR1 (unknown origin).
Fibroblast growth factor receptor 1, sequence (P11362 whole entry): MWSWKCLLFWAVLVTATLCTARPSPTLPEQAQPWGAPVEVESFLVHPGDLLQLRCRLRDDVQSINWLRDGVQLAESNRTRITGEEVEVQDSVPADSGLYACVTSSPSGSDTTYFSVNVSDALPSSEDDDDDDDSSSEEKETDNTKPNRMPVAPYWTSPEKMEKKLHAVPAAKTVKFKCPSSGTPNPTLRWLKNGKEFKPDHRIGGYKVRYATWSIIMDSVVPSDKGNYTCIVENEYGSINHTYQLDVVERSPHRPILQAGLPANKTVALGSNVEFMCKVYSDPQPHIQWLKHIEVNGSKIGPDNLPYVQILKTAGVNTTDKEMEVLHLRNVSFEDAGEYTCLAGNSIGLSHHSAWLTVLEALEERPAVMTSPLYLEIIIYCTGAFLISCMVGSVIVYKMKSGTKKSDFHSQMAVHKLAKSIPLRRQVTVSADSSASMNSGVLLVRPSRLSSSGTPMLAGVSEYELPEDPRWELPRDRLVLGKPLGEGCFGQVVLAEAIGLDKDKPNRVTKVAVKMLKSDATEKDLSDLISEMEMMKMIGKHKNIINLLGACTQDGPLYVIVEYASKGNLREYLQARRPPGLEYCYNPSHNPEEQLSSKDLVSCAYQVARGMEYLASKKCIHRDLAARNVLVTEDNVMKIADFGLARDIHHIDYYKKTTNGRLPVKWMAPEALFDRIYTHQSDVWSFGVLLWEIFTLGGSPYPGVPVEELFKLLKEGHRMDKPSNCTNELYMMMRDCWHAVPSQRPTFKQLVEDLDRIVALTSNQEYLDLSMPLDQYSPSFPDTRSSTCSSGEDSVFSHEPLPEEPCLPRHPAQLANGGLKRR

Activity calls are given as the source filed them. The rule behind the calls is not given here.

Platelet-derived growth factor receptor beta, sequence (P09619 whole entry): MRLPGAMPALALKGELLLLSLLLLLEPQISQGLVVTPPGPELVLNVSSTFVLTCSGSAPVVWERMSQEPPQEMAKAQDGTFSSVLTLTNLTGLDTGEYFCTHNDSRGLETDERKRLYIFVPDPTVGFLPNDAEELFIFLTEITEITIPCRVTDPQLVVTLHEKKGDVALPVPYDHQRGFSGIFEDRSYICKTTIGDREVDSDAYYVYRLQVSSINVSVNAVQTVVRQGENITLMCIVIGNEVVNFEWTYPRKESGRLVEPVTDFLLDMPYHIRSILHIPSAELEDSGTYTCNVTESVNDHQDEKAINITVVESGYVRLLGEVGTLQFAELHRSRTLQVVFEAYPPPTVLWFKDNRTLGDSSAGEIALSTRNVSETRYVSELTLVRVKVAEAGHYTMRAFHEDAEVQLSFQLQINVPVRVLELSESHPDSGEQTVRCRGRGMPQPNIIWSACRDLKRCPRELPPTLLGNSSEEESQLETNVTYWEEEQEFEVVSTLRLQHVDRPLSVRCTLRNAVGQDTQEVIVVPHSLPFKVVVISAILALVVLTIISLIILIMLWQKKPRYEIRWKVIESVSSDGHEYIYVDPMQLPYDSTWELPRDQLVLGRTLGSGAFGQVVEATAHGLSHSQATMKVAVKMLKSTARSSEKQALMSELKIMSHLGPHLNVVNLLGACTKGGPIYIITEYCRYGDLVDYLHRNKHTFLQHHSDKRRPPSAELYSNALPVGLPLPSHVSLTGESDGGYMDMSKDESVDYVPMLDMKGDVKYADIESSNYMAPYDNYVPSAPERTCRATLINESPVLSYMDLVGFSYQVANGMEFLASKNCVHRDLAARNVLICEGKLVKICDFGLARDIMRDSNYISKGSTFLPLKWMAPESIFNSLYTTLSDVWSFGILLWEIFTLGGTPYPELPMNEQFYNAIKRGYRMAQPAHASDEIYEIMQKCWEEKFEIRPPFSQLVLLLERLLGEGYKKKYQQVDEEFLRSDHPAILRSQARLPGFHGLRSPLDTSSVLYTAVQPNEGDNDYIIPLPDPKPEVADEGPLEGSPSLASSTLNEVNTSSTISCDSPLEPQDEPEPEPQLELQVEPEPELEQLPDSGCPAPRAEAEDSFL
CDK6/cyclin D1, sequence (P24385 whole entry): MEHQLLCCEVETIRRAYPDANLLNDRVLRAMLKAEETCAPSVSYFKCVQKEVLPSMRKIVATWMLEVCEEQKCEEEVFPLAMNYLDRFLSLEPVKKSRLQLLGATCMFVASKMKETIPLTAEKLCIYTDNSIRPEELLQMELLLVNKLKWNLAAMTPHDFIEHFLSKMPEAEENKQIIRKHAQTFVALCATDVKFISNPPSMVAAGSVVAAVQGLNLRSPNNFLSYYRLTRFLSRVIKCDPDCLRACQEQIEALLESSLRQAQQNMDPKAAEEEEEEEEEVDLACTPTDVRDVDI
CDK6/cyclin D1, sequence (Q00534 whole entry): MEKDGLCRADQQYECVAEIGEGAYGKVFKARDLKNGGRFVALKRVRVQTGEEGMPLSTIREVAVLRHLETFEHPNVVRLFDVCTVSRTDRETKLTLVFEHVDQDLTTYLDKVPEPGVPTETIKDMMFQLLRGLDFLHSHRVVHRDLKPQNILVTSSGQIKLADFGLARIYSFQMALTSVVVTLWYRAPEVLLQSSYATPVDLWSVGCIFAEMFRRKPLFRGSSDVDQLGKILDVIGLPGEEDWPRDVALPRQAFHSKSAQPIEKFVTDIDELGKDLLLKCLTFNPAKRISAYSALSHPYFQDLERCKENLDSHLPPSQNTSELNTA

In the case of `CN1CCN(c2ccc(Nc3ncc4cc(C#N)c(=O)n(C5CCCC5)c4n3)cc2)CC1` [NARAZACICLIB], the GI50 in data set [1] is 1500 nM; in data set [2], 200 nM; in [3] it was 90 nM; in data set [6], 50 nM; in [9], 300 nM; in data set [11] it was 1000 nM. The compound also gave a GI50 in data set [13] of 100 nM. Moreover, the IC50 in data set [4] worked out at 9.82 nM; in [5], 26 nM; in data set [14] it was 26 nM. For the same compound, the outcome in [7] and in data set [10] was Active. Also, in [8], the Activity entry is on record as “Non-toxic”. Moreover, in data set [12], the inhibition result was “Dose-dependent effect”.
